PubChem BioAssay AID1136 (Sanford-Burnham Center for Chemical Genomics, 2008)
The whole screen tested about 200,000 compounds, of which fewer than 10 were called active.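 The calls were made as follows: active = activation factor at least 2 at 20 µM; inactive = the rest.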 These entries were drawn from the full list.

molecular target: Alkaline phosphatase, tissue-nonspecific isozyme (Homo sapiens) (UniProt P05186); assay: TNAP activators at high phosphate acceptor level, primary screen, biochemical, luminescence, uHTS (AID 1136); details: purified TNAP, CDP-star luminescence, 1 M DEA, 30 min; at 20 µM; hits give high values; 0 = EDTA background, 1 = DMSO-only activity
Sequence (P05186 whole entry, looked up): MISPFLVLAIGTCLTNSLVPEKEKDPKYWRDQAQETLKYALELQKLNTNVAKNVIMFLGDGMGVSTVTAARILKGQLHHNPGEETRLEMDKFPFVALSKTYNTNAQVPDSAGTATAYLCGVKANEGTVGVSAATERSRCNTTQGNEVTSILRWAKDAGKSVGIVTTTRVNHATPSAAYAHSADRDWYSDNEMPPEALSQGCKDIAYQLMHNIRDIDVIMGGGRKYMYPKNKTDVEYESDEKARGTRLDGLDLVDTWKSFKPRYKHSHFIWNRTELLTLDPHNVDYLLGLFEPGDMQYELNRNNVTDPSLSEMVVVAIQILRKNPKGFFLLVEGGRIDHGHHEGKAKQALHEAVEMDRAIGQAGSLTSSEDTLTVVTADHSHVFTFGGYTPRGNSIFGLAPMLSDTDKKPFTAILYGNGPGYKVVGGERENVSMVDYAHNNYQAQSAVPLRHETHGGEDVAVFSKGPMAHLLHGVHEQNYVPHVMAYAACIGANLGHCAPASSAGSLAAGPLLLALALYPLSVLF
Outline: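 Assay system: human TNAP; Input: enzyme diluted 1/800 final; Reagent: CDP-star luminogenic substrate at 100 µM final; Timing: 30 min, room temperature; Signal: luminescence; Evaluation: TNAP activation factor scaled between EDTA and DMSO control wells.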

SMILES	activation factor
Oc1cccc(C2c3[nH]c4ccccc4c3CCN2Cc2cnn(-c3ccccc3)c2)c1 (stereo not drawn)	1 (inactive)
Cc1c(NC(=S)NC(=O)CCc2ccccc2)c(=O)n(-c2ccccc2)n1C	1.1 (inactive)
Cc1cc(C)cc(OCC(=O)Nc2ccc(S(=O)(=O)Nc3ccccn3)cc2)c1	1 (inactive)
COC(=O)COc1cccc2c(=O)n(CC(=O)NCCc3ccc(OC)c(OC)c3)ccc12	1 (inactive)
CC(=O)c1cccc(NC(=O)[C@@H](NC(N)=O)C(C)C)c1	1 (inactive)
CCN(CCO)C(=S)Nc1cc(C(=O)OC)ccc1C(=O)OC	1 (inactive)
COc1ccccc1C(=O)Nn1c(-c2cccs2)nc2ccccc2c1=O	1 (inactive)
O=C(Oc1cccc(O)c1)C1CCCCC1	1 (inactive)
COc1ccc(OC)c(C2C3=C(N=c4s/c(=C\c5cccc(O)c5)c(=O)n42)c2ccccc2CC3)c1 (stereo not drawn)	0.9 (inactive)
COc1ccc(C)cc1NC(=O)CSc1nnc(CC(=O)Nc2ccccc2F)n1C	1.1 (inactive)
O=C(CC12CC3CC(CC(C3)C1)C2)NCc1ccco1	1 (inactive)
Cc1ccc(S(=O)(=O)N(CC(=O)NN=C2CCN(C)CC2)c2ccc(F)cc2)cc1	1 (inactive)
Cn1c2c(c(=O)n(C)c1=O)C(c1cccc([N+](=O)[O-])c1)Nc1ccccc1O2 (stereo not drawn)	1 (inactive)
CCOc1ccc(C(=O)Nc2nccs2)cc1[N+](=O)[O-]	1 (inactive)
O=C(NCCc1ccccc1)C1CCC(Cn2c(=O)c3ccccc3n(Cc3cccnc3)c2=O)CC1 (stereo not drawn)	0.9 (inactive)
CCOc1c2ccc(C(=O)NC3CCCc4ccccc43)cc2nn1CC (stereo not drawn)	1 (inactive)
CCN(CC(=O)NC1CCS(=O)(=O)C1)c1nc(-c2cccnc2)nc2ccccc12 (stereo not drawn)	1 (inactive)
COC(=O)c1ccc(C(NC(=O)OCc2ccccc2)/C(C)=C/[C@@H](C)C(=O)NCc2ccc(OC)c(OC)c2)cc1 (stereo partly drawn)	1.1 (inactive)
CCCc1c(C)nc2c(Br)cccc2c1Cl	1 (inactive)
CCN(C(=O)c1ccc(Br)cc1)c1ccccc1	1 (inactive)
O=C(O/N=C(/c1ccccc1)c1ccncc1)c1ccccc1[N+](=O)[O-]	1.1 (inactive)
CC1CCC(C(C)C)C(=O)/C1=C\c1ccc(NC(=O)CCC(=O)O)cc1 (stereo not drawn)	1.1 (inactive)
COc1cc([N+](=O)[O-])ccc1NC(=O)CN1CCCC1	1 (inactive)
CCNc1nc(-c2cc3ccccc3o2)cs1	1.1 (inactive)
COC(=O)C1CCN(CC(N)=O)CC1	1.1 (inactive)

SMILES	activation factor
COC(=O)CCSc1cc([N+](=O)[O-])cc2c1c(C1OCCS1)nn2-c1ccccc1 (stereo not drawn)	1 (inactive)
Cc1cc(SCC(=O)NCCN2C(=O)CSC2=O)nc2ccccc12	1 (inactive)
CCc1ccc(CN(C)Cc2nc(Cc3ccccc3)no2)nc1	1.1 (inactive)
Cc1ccc(O)c(-c2cc(C(=O)NCc3ccccc3)[nH]n2)c1	2.3 (active)
COc1ccc(-c2[nH]ncc2CN(C)Cc2cccnc2)c(F)c1	1 (inactive)
O=C(/C=C/c1c(F)cccc1Cl)Nc1nn[nH]n1	1 (inactive)
O=C(O)c1ccc2c3c(cccc13)C(=O)N(OS(=O)(=O)c1ccccc1)C2=O	1 (inactive)
Cc1[nH]c2ccccc2c1/C=C(/C#N)C(=O)NC(C)C	1 (inactive)
O=C(N/N=C/c1ccc(OCC2COCCO2)cc1)c1ccc(Br)cc1 (stereo not drawn)	1 (inactive)
Cc1ccc(S(=O)(=O)N2CCN(C(=O)c3cccs3)CC2)cc1	1 (inactive)
Cc1cccc(NC(=O)/C=C/c2ccc3c(c2)OCO3)n1	1 (inactive)
O=C(CSCC(=O)Nc1cccc([N+](=O)[O-])c1)Nc1ccccc1	1 (inactive)
COc1ccccc1CN(C)C(=O)C1(c2ccc(Cl)cc2)CC1	1 (inactive)
COc1cc(OC)cc(-c2nnc(SCC(=O)Nc3ccc(C(=O)O)cc3)s2)c1	1 (inactive)
COc1ccc(N2C(=O)CC(Nc3ccc(F)cc3)C2=O)c([N+](=O)[O-])c1 (stereo not drawn)	1 (inactive)
COc1ccc(-c2nn(-c3ccccc3)cc2CN2CCCO2)c(F)c1	1.1 (inactive)
CCC(C)(C)C1CCC(=NNC(=O)c2ccc(Br)o2)CC1 (stereo not drawn)	1.1 (inactive)
Clc1cccc(CN2COc3c(cc(Cl)c4cccnc34)C2)c1	1.1 (inactive)
COc1ccc(NS(=O)(=O)c2cc(NC(=O)/C=C/c3cc(OC)c(OC)c(OC)c3)ccc2N2CCCCC2)cc1	1 (inactive)
CC1=C(C)CC(C(=O)NC(C)CCc2ccccc2)C(C(=O)O)C1 (stereo not drawn)	1 (inactive)
Cc1ccc(S(=O)(=O)NC(=O)COc2ccccc2C)cc1	1 (inactive)
O=C(CNC(c1ccccc1)c1ccccc1)Nc1ccc(F)cc1	1 (inactive)
C=CCOC(=O)C1=C[C@@H](c2ccccc2)C[C@@H](OCc2ccc(CO)cc2)O1	1.1 (inactive)
Cc1ccc(NC(=O)c2csc3c2CCCC3)cc1	1 (inactive)
Cc1cccc(N2CCN(c3ccc(C(N)=O)cc3[N+](=O)[O-])CC2)c1C	1 (inactive)

SMILES	activation factor
CNC(=S)Nc1ccc([N+](=O)[O-])cc1	1 (inactive)
CN(C)c1ccc(/C=N\S(=O)(=O)c2ccccc2)cc1	1 (inactive)
COc1cc(OC)nc(S(C)(=O)=O)n1	1 (inactive)
O=S(=O)(Nc1ncccn1)c1ccc(NS(=O)(=O)c2cccc(Cl)c2Cl)cc1	1 (inactive)
O=C(COC(=O)CCCSc1nc2ccccc2[nH]1)Nc1ccc(Oc2ccccc2)cc1	1.1 (inactive)
COc1ccc(NC(=O)c2sc(N)nc2-c2ccccc2)cc1	1 (inactive)
CN(C)C(CNC(=O)c1ccc(S(=O)(=O)NCc2ccco2)cc1)c1ccccc1 (stereo not drawn)	1 (inactive)
Cc1nn(C)cc1C(=O)Nc1ccccc1Br	1 (inactive)
COc1ccccc1NC(=O)C1=C(C)Nc2nc3ccccc3n2C1c1cccs1 (stereo not drawn)	1 (inactive)
NC(=O)COc1ccc(C23CC4CC(CC(C4)C2)C3)cc1	1.1 (inactive)
N#Cc1cnn2cc(CCN3CCOCC3)c(-c3ccc(F)cc3)nc12	1 (inactive)
O=C(NCc1nnc(SCC(=O)N2CCCc3ccccc32)o1)c1ccccc1F	1 (inactive)
CCOC(=O)C1(Cc2cccc(OC)c2)CCCN(S(=O)(=O)c2cccnc2)C1 (stereo not drawn)	1.1 (inactive)
CCOC(=O)c1sc(/N=C/C2=C(O)CC(C)(C)CC2=O)c(C(=O)OCC)c1C	1 (inactive)
Cc1cc([N+](=O)[O-])nn1CC(=O)Nc1ccc(Cc2ccncc2)cc1	1 (inactive)
COCCCNC(=O)Cn1c(=O)n(Cc2ccccc2Cl)c(=O)c2cc(OC)c(OC)cc21	1 (inactive)
COc1ccc(Cl)cc1C(=O)NNC(=S)NC(=O)/C=C/c1ccco1	1.1 (inactive)
CC(=O)Nc1ccc(/C=N/NC(=O)c2cccs2)cc1	1 (inactive)
CC(=O)N1C(C)c2ccccc2C(C)(C)CC12CCCCC2 (stereo not drawn)	1 (inactive)
CCCCN(CC)C(=S)Nc1ccc2nc3n(c(=O)c2c1)CCCCC3	1 (inactive)
CCCCC(=O)NCc1ccc(F)cc1	1.1 (inactive)
O=C(c1ccc(Cl)c([N+](=O)[O-])c1)N1CCN(c2ccccc2)CC1	1 (inactive)
CN(C)/C=C(/C(=O)c1ccccc1)S(=O)(=O)c1ccc(Cl)cc1	1 (inactive)
[O-][n+]1c2c(nn1-c1ccc(Cl)c(Cl)c1)-c1nonc1CC2	1 (inactive)
CCOc1ccc(N2C(=O)CN(c3cccc4ccccc34)C2=S)cc1	1.1 (inactive)

SMILES	activation factor
CCCCC(CC)CNC(=O)C(=O)C1C(=O)Nc2ccccc21 (stereo not drawn)	1 (inactive)
CCc1ccccc1NC(=S)N(CCN1CCCCCC1)Cc1ccco1	1 (inactive)
Nc1nc(NC(=O)/C=C/c2ccccc2)nn1-c1ccccc1	1 (inactive)
Cc1cccc(C)c1OCC(=O)NC(Cc1c[nH]c2ccccc12)C(=O)O (stereo not drawn)	0.9 (inactive)
CCn1c(COc2ccccc2)nnc1SCC(=O)NCc1ccco1	1 (inactive)
Cc1ccc(O)c(-c2cc(C(=O)Nc3c(C)n(C)n(-c4ccccc4)c3=O)[nH]n2)c1	1 (inactive)
NC1=C([N+](=O)[O-])C(c2ccccc2)C2=C(CCCC2=O)O1 (stereo not drawn)	1 (inactive)
Cc1cccc(C)c1NC(=O)Nc1ccccc1-n1ccnc1	1.1 (inactive)
CC(CC(=O)N1CCN(c2ccccc2)CC1)c1ccccc1 (stereo not drawn)	1 (inactive)
CC1(c2cccc([N+](=O)[O-])c2)CC(C)(C)N(C(=O)c2ccccc2)c2ccccc21 (stereo not drawn)	1 (inactive)
O=C(NCc1cccnc1)c1cccc(-c2cc3ccccc3oc2=O)c1	1.1 (inactive)
CCOC(=O)c1cccc(NC(=O)CCOc2ccccc2)c1	1 (inactive)
COc1ccc(/C=N/NC(=O)c2ccncc2)cc1CN1CCCc2ccccc21	1 (inactive)
COc1ccc(C(=O)NCC(=O)N/N=C/c2ccc([N+](=O)[O-])s2)cc1OC	0.9 (inactive)
CCOc1ccc(C(=O)NCCCN2CCCC2=O)cc1	1 (inactive)
CCCC(=O)n1nc(NCc2ccc(OC)cc2)nc1NCc1ccc(OC)cc1	1 (inactive)
C=C(C)C1CC=C(C)/C(=N/NC(=O)CCCNc2cccc(C)c2)C1 (stereo not drawn)	1 (inactive)
CCC(C)NC(=O)Cn1nc(C(F)(F)F)c2c1CCC2 (stereo not drawn)	1.1 (inactive)
Cc1cc(C)c(S(=O)(=O)N2CCOCC2)cc1C	1 (inactive)
O=C(CN1C2=NCCN2c2ccccc21)c1cccs1	1.1 (inactive)
O=C1CCC(CCC(=O)N2CCCC(C(=O)c3ccc(Cl)cc3)C2)=NN1 (stereo not drawn)	1.1 (inactive)
O=C(CCNC(=O)c1ccc([N+](=O)[O-])cc1)Nc1ccccc1N1CCOCC1	1 (inactive)
O=C(CN1CCN(Cc2ccc(F)cc2Cl)C1=O)NCc1cccs1	1.1 (inactive)
